According to ChEMBL document CHEMBL5131470, “Structure-activity and structure-property relationship studies of spirocyclic chromanes with antimalarial activity” (Bioorg Med Chem, 2022):
≈ marks a conversion by molar mass, not a printed value.

How the values were obtained:
Plasmodium falciparum [1] = experiment: Antimalarial activity against chloroquine-resistant Plasmodium falciparum Dd2 assessed as inhibition of parasite growth incubated for 72 hrs by SYBR green I-based DNA quantification assay; assay type: functional, organism-based; details: Dd2, 72 h
[2] = Cytotoxicity against human HepG2 cells assessed as reduction in cell viability incubated for 48 hrs by MTS assay; assay type: toxicity, cell-based
In short: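 HepG2 human hepatoma cells were seeded at 2,500 cells/well in 384-well plates and incubated 24 h. Serial compound dilutions (0–40 μM range) were added, then cells were incubated a further 48 h.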

[3] = Selectivity index, ratio of EC50 for cytotoxicity against human HepG2 cells to EC50 for antimalarial activity against chloroquine-resistant Plasmodium falciparum Dd2; assay type: toxicity, cell-based; details: read-out: Ratio EC50
In short: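 Human HepG2 hepatoma cells were seeded at 2,500 cells/well and grown 24 h. Serial dilutions of compound (0–40 μM) were then added for another 48 h. […] SI = EC50(HepG2)/EC50(Dd2).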

Plasmodium falciparum [4] = experiment: Antiplasmodial activity against chloroquine-sensitive Plasmodium falciparum D6 assessed as inhibition of parasite growth incubated for 48 hrs by time zero-[3H]hypoxanthine incorporation assay; assay type: functional, organism-based
Plasmodium falciparum [5] = experiment: Antiplasmodial activity against artemisinin-resistant Plasmodium falciparum ARC08-022 assessed as inhibition of parasite growth incubated for 48 hrs by time zero-[3H]hypoxanthine incorporation assay; assay type: functional, organism-based
Plasmodium falciparum [6] = experiment: Selectivity for antiplasmodial activity for chloroquine-resistant Plasmodium falciparum Dd2 over antiplasmodial activity against chloroquine-sensitive Plasmodium falciparum D6; assay type: functional
Plasmodium falciparum [7] = experiment: Selectivity for antiplasmodial activity for chloroquine-resistant Plasmodium falciparum Dd2 over antiplasmodial activity against artemisinin-resistant Plasmodium falciparum ARC08-022; assay type: functional
Plasmodium falciparum [8] = experiment: Selectivity for antiplasmodial activity for chloroquine-sensitive Plasmodium falciparum 3D7 over antiplasmodial activity against chloroquine-sensitive Plasmodium falciparum D6; assay type: functional
Plasmodium falciparum [9] = experiment: Selectivity for antiplasmodial activity for chloroquine-sensitive Plasmodium falciparum 3D7 over antiplasmodial activity against artemisinin-resistant Plasmodium falciparum ARC08-022; assay type: functional
[10] = Octanol-water distribution coefficient, logD of the compound at pH 3 by HPLC-based analysis; assay type: physicochemical
[11] = Octanol-water distribution coefficient, logD of the compound at pH 7.4 by HPLC-based analysis; assay type: physicochemical
[12] = Aqueous solubility of the compound at pH 2 by HPLC analysis; assay type: physicochemical; details: aqueous solution
In short: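 Aqueous solubility was measured at pH 2.0 with an in-house HPLC assay. Values are reported as bins: ≤10 μM, 10–20 μM, 20–40 μM, 40–80 μM and ≥80 μM.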

[13] = Aqueous solubility of the compound at pH 6.5; details: aqueous solution

| SMILES | EC50 (Plasmodium falciparum [1]) | EC50 at 48 h [2] | selectivity ratio [3] | EC50 (Plasmodium falciparum [4]) | EC50 (Plasmodium falciparum [5]) | Selectivity ratio (Plasmodium falciparum [6]) | Selectivity ratio (Plasmodium falciparum [7]) | Selectivity ratio (Plasmodium falciparum [8]) | Selectivity ratio (Plasmodium falciparum [9]) | logD [10] | logD [11] | solubility [12] | solubility [13] |
| --- | --- | --- | --- | --- | --- | --- | --- | --- | --- | --- | --- | --- | --- |
| OC(CN1CCC2(CC1)CC(O)c1ccc3ccccc3c1O2)c1ccc(F)c(F)c1 (configuration not stated) | 320 nM | > 20000 nM | > 53.3 | 1480 nM | 1810 nM | 3 | 3 | 3 | 3 |  |  |  |  |
| OC1CC2(CCN(CCC3CCCCC3)CC2)Oc2c1ccc1ccccc21 (configuration not stated) | 500 nM | 14000 nM | 35.1 | 500 nM | 630 nM |  |  |  |  | 2.97 | 3.54 | 40 µM (≈ 15.2 µg/mL) | 20 µM (≈ 7.59 µg/mL) |
| O=C1CC2(CCN(CCc3ccc(F)c(F)c3)CC2)Oc2c1ccc1ccccc21 | > 2500 nM | > 20000 nM | 4 | 260 nM | 860 nM |  |  |  |  | 2.56 | 3.81 | ≥ 80 µM | 10 µM (≈ 4.07 µg/mL) |
